Results published in ChEMBL document CHEMBL4732139, “Novel N-Methylated Cyclodepsipeptide Prodrugs for Targeted Cancer Therapy” (J Med Chem, 2021).
Active and inactive are the calls of the source. The rule behind the calls is not given here. Where a SMILES comes first, the peptide text is derived from it. Bridges are numbered along the chain shown (N, C = ends). [ ]: non-standard residue; d: D form. The star is where a group is joined. NMe2Val = CC(C)[C@@H](C(=O)*)N(C)C; NMeI = CC[C@H](C)[C@H](NC)C(=O)O; NMeT = CN[C@H](C(=O)O)[C@@H](C)O; NMeL = CN[C@@H](CC(C)C)C(=O)O; dHiv = CC(C)[C@@H](O)C(=O)O; NMeA = CN[C@@H](C)C(=O)O; dNMeA = CN[C@H](C)C(=O)O

Assays:
[1] = system: BT-549; test: Cytotoxicity in human BT-549 cells assessed as reduction in cell viability incubated for 72 hrs by CCK8 assay; type: functional, cell-based
Procedure, shortened: (§1)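 CCK-8 viability assay with a 72 h treatment. Cells seeded at 3000−4000/well and preincubated overnight. Concentration gradient applied in quadruplicate. Then 10% CCK-8 for 1 h at 37 °C and A450 read. IC50 by log(inhibitor)-response fitting.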

[2] = system: A549; test: Cytotoxicity in human A549 cells assessed as reduction in cell viability incubated for 48 hrs by CCK8 assay; type: functional, cell-based
Procedure, shortened: (§2)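 Cells grown in high-glucose DMEM with 10% FBS and penicillin/streptomycin at 37 °C, 5% CO₂. 3000−4000 cells/well seeded and preincubated overnight. Treated with a concentration gradient in quadruplicate for 48 h. Medium then replaced with 10% CCK-8 in fresh medium for 1 h at 37 °C, A450 read. IC50 from log(inhibitor)-response fit, mean SD of three independent experiments.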

[3] = system: BT-549; test: Cytotoxicity in human BT-549 cells assessed as reduction in cell viability incubated for 48 hrs by CCK8 assay; type: functional, cell-based; procedure, shortened: as §2
[4] = system: A549; test: Cytotoxicity in human A549 cells assessed as reduction in cell viability incubated for 72 hrs by CCK8 assay; type: functional, cell-based; procedure, shortened: as §1
[5] = Toxicity in Balb/c mouse assessed as induction of weight loss at 1 mg/kg, iv dosed every 2 days and measured on day 3; type: organism-based; conditions: in vivo, 72 h, time 3 day
Procedure, shortened: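 In vivo tolerability in six-week-old male Balb/c nude mice (n = 3 per group). Compounds were given intravenously every 2 days at various dosages, and body weight was followed over time.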

[6] = Toxicity in Balb/c mouse xenografted with human A549 cells assessed as induction of weight loss at 5 mg/kg, iv dosed every 2 days for total 10 times and measured on day 21; type: organism-based; conditions: in vivo, 504 h, time 21 day
Procedure, shortened: (§3)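 Six-week male Balb/c nude mice; 1 × 10⁷ A549 cells washed in cold PBS, suspended in serum-free high-glucose DMEM, injected s.c. in right flank. At ~50 mm³ (L × W × 1/2 W), randomized into two groups, n = 7 each. 5 mg/kg in 10% DMSO/PBS (1 mg/mL) given i.v. via tail vein every 2 days ×10. Vehicle control 10% DMSO/PBS. Tumor size and body weight measured before each injection. Tumors excised and weighed at end.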

[7] = system: A549; test: Cytotoxicity in human A549 cells assessed as reduction in cell viability incubated for 48 hrs in absence of GSH-OEt by CCK8 assay; type: functional, cell-based; conditions: A549, 48 h; procedure, shortened: as §2
[8] = system: A549; test: Antitumor activity against human A549 cells xenografted in Balb/c mouse assessed as reduction in tumor growth at 5 mg/kg, iv dosed every 2 days for total 10 times and measured on day 21; type: functional, organism-based; conditions: time 21.0 day; procedure, shortened: as §3
[9] = Drug metabolism in PBS at 37 degC assessed as metabolite-1a formation at 50 uM in presence of DTT after 30 mins by RP-HPLC analysis
Procedure, shortened: (§4)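 50 μM conjugate (from 2 mM DMSO stock) in 10% DMSO/PBS with 150 μM DTT (final) at 37 °C. Aliquots taken at 30, 60 and 90 min for RP-HPLC: C18, 10−100% CH₃CN over 20 min in 0.1% TFA water, 0.5 mL/min, detection at 220 and 254 nm. Three repeats.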

[10] = system: A549; test: Cytotoxicity in human A549 cells assessed as reduction in cell viability incubated for 48 hrs in presence of GSH-OEt by CCK8 assay; type: functional, cell-based; conditions: A549, 48 h
Procedure, shortened: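 A549 cells preincubated 2 h with 1 mM GSH-OEt, then exposed to compound for 48 h. Viability by CCK-8. Remaining steps: overnight-seeded cells (3000−4000/well), quadruplicate wells, 10% CCK-8 for 1 h at 37 °C, A450. IC50 by log(inhibitor)-response fit, mean of triplicate.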

[11] = system: A549; test: Antitumor activity against human A549 cells xenografted in Balb/c mouse assessed as reduction in tumor size at 5 mg/kg, iv dosed every 2 days for total 10 times and measured on day 21; type: functional, organism-based; conditions: time 21.0 day; procedure, shortened: as §3
[12] = Toxicity in Balb/c mouse assessed as induction of weight loss at 5 mg/kg, iv dosed every 2 days for total 10 times and measured on day 21; type: organism-based; conditions: in vivo, 504 h, time 21 day
Procedure, shortened: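 Six-week male Balb/c nude mice, n = 3 per group, given various doses by i.v. injection every 2 days. Body weight monitored.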

[13] = Drug metabolism in PBS at 37 degC assessed as parent compound disappearance at 50 uM in presence of DTT after 90 mins by RP-HPLC analysis; procedure, shortened: as §4
[14] = Stability in PBS at 37 degC assessed as parent intact compound remaining level at 50 uM after 24 hrs by RP-HPLC analysis; type: physicochemical; conditions: read-out: Stabilty
Procedure, shortened: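 50 μM compound in 10% DMSO/PBS without DTT or cathepsin B at 37 °C. Sampled at 0, 4, 8, 12 and 24 h and analyzed by RP-HPLC (C18, 10−100% CH₃CN/0.1% TFA over 20 min). Three repeats.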

[15] = Drug metabolism in PBS at 37 degC assessed as metabolite-1a formation at 50 uM in presence of DTT after 30 to 90 mins by RP-HPLC analysis; conditions: time 30-90 min; procedure, shortened: as §4
[16] = system: BT-549; test: Cytotoxicity in human BT-549 cells assessed as reduction in cell viability incubated for 48 hrs in absence of GSH-OEt by CCK8 assay; type: functional, cell-based; conditions: BT-549, 48 h; procedure, shortened: as §2
[17] = system: A549; test: Antitumor activity against human A549 cells xenografted in Balb/c mouse assessed as reduction in tumor mass at 5 mg/kg, iv dosed every 2 days for total 10 times and measured on day 21 relative to untreated control; type: functional; conditions: time 21 day; procedure, shortened: as §3
[18] = Toxicity in Balb/c mouse xenografted with human A549 cells assessed as induction of side effect at 5 mg/kg, iv dosed every 2 days for total 10 times and measured on day 21; type: organism-based; conditions: in vivo; procedure, shortened: as §3

| Structure (SMILES) | Activity [1] | IC50 ([2]; a549) | IC50 ([3]; bt-549) | Activity [4] | IC50 ([2]; Homo sapiens, A549, 48 h, read-out: IC50) [µM] | IC50 ([3]; Homo sapiens, BT-549, 48 h, read-out: IC50) [µM] | Activity [5] | Activity [6] | IC50 [7] [µM] | Activity [8] | Drug metabolism [9] | IC50 [10] [µM] | Activity [11] | Activity [12] | Drug metabolism [13] [%] | remaining at 24 h, 50 µM [14] [%] | Drug metabolism [15] | IC50 [16] [µM] | fold change (FC) [17] | Activity [18] |
| --- | --- | --- | --- | --- | --- | --- | --- | --- | --- | --- | --- | --- | --- | --- | --- | --- | --- | --- | --- | --- |
| C#CCCC(=O)NCCCC[C@@H]1NC(=O)[C@@H](Cc2ccc(O)cc2)NC(=O)[C@H](CC(=O)O)NC(=O)CNC(=O)[C@H](CCCNC(=N)N)NC1=O | inactive | Not Active | Not Active | inactive |  |  |  |  |  |  |  |  |  |  |  |  |  |  |  |  |
| CC[C@H](C)[C@H]1C(=O)N[C@@H](C)C(=O)N(C)[C@@H](CC(C)C)C(=O)N[C@@H](Cc2ccc(OC)cc2)C(=O)N(C)[C@H](C)C(=O)O[C@H](C)[C@H](N(C)C(=O)[C@H](CC(C)C)N(C)C(=O)[C@H](C)N(C)C(=O)[C@H](OC(=O)[C@H](C(C)C)N(C)C)C(C)C)C(=O)N(C)[C@@H](C)C(=O)N1C (NMe2Val-[dHiv][NMeA][NMeL][NMeT][NMeA][NMeI]A[NMeL]Y(Me)[dNMeA]; ester 4-C) | Active |  |  | Active | 0.0191 | 0.018 | Toxic |  |  |  |  |  |  |  |  |  |  |  |  |  |
| CC[C@H](C)[C@H]1C(=O)N[C@@H](C)C(=O)N(C)[C@@H](CC(C)C)C(=O)N[C@@H](Cc2ccc(OC)cc2)C(=O)N(C)[C@H](C)C(=O)O[C@H](C)[C@H](N(C)C(=O)[C@H](CC(C)C)N(C)C(=O)[C@H](C)N(C)C(=O)[C@H](OC(=O)[C@H](C(C)C)[N+](C)(C)Cc2ccc(NC(=O)OCCSSCCn3cc(CCC(=O)NCCCC[C@@H]4NC(=O)[C@@H](Cc5ccc(O)cc5)NC(=O)[C@H](CC(=O)O)NC(=O)CNC(=O)[C@H](CCCNC(=N)N)NC4=O)nn3)cc2)C(C)C)C(=O)N(C)[C@@H](C)C(=O)N1C.O=C([O-])C(F)(F)F | Active |  |  | Active |  |  |  | Non-Toxic | 0.262 | Active | Metabolite detected | 0.0206 | Active | Non-Toxic | 100 | > 90 | Metabolite detected | 0.311 | 4 | Non-Toxic |
